Test results reported in ChEMBL document CHEMBL4673344, “Novel substituted N-benzyl(oxotriazinoindole) inhibitors of aldose reductase exploiting ALR2 unoccupied interactive pocket” (Bioorg Med Chem, 2021).

How the values were obtained:
ALR1 = assay: Inhibition of Wistar rat kidney ALR1 assessed as reduction in NADPH consumption using sodium D-glucuronate as substrate at 100 uM incubated for 1 min and measured up to 4 mins by spectrophotometric analysis relative to control; assay type: tissue-based; conditions: rat kidney ALR1 (aldehyde reductase) enzyme, probe sodium D-glucuronate
Outline: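 Enzyme: ALR1 isolated from rat kidneys. Activity was followed spectrophotometrically as NADPH consumption at 340 nm and expressed as decrease in O.D./s/mg protein. Inhibition is given as % of enzyme inhibition at 100 μM inhibitor.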

[1] = Inhibition of Wistar rat lens ALR2 assessed as reduction in NADPH consumption using D,L-glyceraldehyde as substrate incubated for 1 min and measured up to 4 mins by spectrophotometric analysis; assay type: tissue-based
Outline: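 ALR2 was isolated from rat eye lenses and assayed for reduction of D,L-glyceraldehyde. NADPH consumption was read spectrophotometrically at 340 nm, with activity expressed as decrease in O.D./s/mg protein. The IC50 was derived from inhibition of this activity.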

Rattus norvegicus [2] = species on record: Rattus norvegicus; assay: Selectivity index, ratio of IC50 for Wistar rat kidney ALR1 to IC50 for Wistar rat lens ALR2
Outline: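 Selectivity factor S_F = IC50(ALR1)/IC50(ALR2). ALR1 came from rat kidneys and ALR2 from rat eye lenses with D,L-glyceraldehyde as substrate. Both were assayed spectrophotometrically by NADPH consumption at 340 nm.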

[3] = Inhibition of Wistar rat kidney ALR1 assessed as reduction in NADPH consumption using sodium D-glucuronate as substrate incubated for 1 min and measured up to 4 mins by spectrophotometric analysis; assay type: tissue-based
Outline: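 Aldehyde reductase (ALR1) was isolated from rat kidneys. Activity was monitored spectrophotometrically by NADPH consumption at 340 nm, expressed as decrease in O.D./s/mg protein. The IC50 was determined from inhibition of this activity.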

Rattus norvegicus [4] = species on record: Rattus norvegicus; assay: Potency index, ratio of IC50 of OTI-6 to IC50 of compound for inhibition of Wistar rat lens ALR2 assessed as reduction in NADPH consumption using D,L-glyceraldehyde as substrate incubated for 1 min and measured up to 4 mins by spectrophotometric analysis; assay type: tissue-based

inhibition at 4 min, 100 µM (ALR1) | IC50 [1] | pIC50 [1] | Ratio IC50 (Rattus norvegicus [2]) | IC50 [3] | SMILES | Ratio IC50 (Rattus norvegicus [4])
33% | 0.241 µM | 6.61 | > 410 | > 100 µM | O=C(O)Cn1c2ccccc2c2nn(Cc3ccccc3CO)c(=O)nc21 | 2
62% | 0.139 µM | 6.86 | 424 | 59 µM | O=C(O)Cn1c2ccccc2c2nn(Cc3ccccc3C(=O)O)c(=O)nc21 | 

Second part, the compound before the results:

SMILES | inhibition at 4 min, 100 µM (ALR1) | IC50 [1] | pIC50 [1] | Ratio IC50 (Rattus norvegicus [2]) | IC50 [3] | Ratio IC50 (Rattus norvegicus [4])
N#Cc1ccccc1Cn1nc2c3ccccc3n(CC(=O)O)c2nc1=O | 51% | 0.076 µM | 7.12 | > 1330 | > 100 µM | 
NC(=O)c1ccccc1Cn1nc2c3ccccc3n(CC(=O)O)c2nc1=O | 50% | 0.236 µM | 6.63 | > 424 | > 100 µM | 2
O=C(O)Cn1c2ccccc2c2nn(Cc3ccccc3)c(=O)nc21 | 38% | 0.434 µM | 6.36 | > 230 | > 100 µM | 
